In ChEMBL document CHEMBL1122353, “DNA binding studies of 7-bulky-substituted actinomycin analogues” (J Med Chem, 1983):
*1 amine or outer side, *2 acyl side, *3 side chain or, on linkers, in order; H or OH if unused. Where a SMILES comes first, the peptide text is derived from it. Bridges are numbered along the chain shown (N, C = ends). Roman numbers before positions name the chains, in order. [ ]: non-standard residue; d: D form. Actinocin(9to1) = Cc1c2oc3c(C)ccc(C(=O)[*:1])c3nc-2c(C(=O)[*:2])c(N)c1=O; NMeV = CN[C@H](C(=O)O)C(C)C; Sar = CNCC(=O)O

Columns and labels:
[1] = test system: Nucleic Acid; test: Increase in thermal denaturation temperature of calf thymus DNA; type: functional; details: Bos taurus
[2] = test system: Nucleic Acid; test: Time constant of slowest dissociation step of drug from DNA complex; type: functional
Method in brief: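 Purified calf thymus DNA–drug complexes were held in 0.01 M phosphate buffer (pH 7.0) at 20 °C, with a DNA (nucleotide):drug ratio of 20:1. 5% NaDodSO4 was added to sequester free drug. Absorbance decay was followed over time at a wavelength chosen for each drug (430–492 nm). τ was taken as the time constant of the slowest dissociation step.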

[3] = test system: DNA (Bos taurus); test: Apparent binding constant for calf thymus DNA

Row | SMILES | ΔTm [1] | rel T [2] | K app [3]
1 | Cc1c2oc3c(C)c(O)c(N)c(C(=O)N4OC(=O)[C@H](C(C)C)N(C)C(=O)CCNC(=O)[C@@H]5CCCN5C(=O)[C@H](C(C)C)NC(=O)[C@@H]4[C@@H](C)O)c3nc-2c(C(=O)N2OC(=O)[C@H](C(C)C)N(C)C(=O)CCNC(=O)[C@@H]3CCCN3C(=O)[C@H](C(C)C)NC(=O)[C@@H]2[C@@H](C)O)c/c1=N/Cc1ccc[nH]1 | 16 °C | 225 | 9.2e+07 M⁻¹
2 | Cc1c2oc3c(C)c(O)c(N)c(C(=O)N4OC(=O)[C@H](C(C)C)N(C)C(=O)CCNC(=O)[C@@H]5CCCN5C(=O)[C@H](C(C)C)NC(=O)[C@@H]4[C@@H](C)O)c3nc-2c(C(=O)N2OC(=O)[C@H](C(C)C)N(C)C(=O)CCNC(=O)[C@@H]3CCCN3C(=O)[C@H](C(C)C)NC(=O)[C@@H]2[C@@H](C)O)c/c1=N/Cc1ccc(Cl)c(Cl)c1 | 7 °C | 60 | 2.6e+07 M⁻¹
3 | Cc1c2oc3c(C)ccc(C(=O)N[C@@H]4C(=O)N[C@H](C(C)C)C(=O)N5CCC[C@H]5C(=O)N(C)CC(=O)N(C)[C@@H](C(C)C)C(=O)O[C@@H]4C)c3nc-2c(C(=O)N[C@@H]2C(=O)N[C@H](C(C)C)C(=O)N3CCC[C@H]3C(=O)N(C)CC(=O)N(C)[C@@H](C(C)C)C(=O)O[C@@H]2C)c(N)c1=O (I: T[dV]P[Sar][NMeV] / II: T[dV]P[Sar][NMeV]; ester I:1-I:C, II:1-II:C; linker I:N-II:N via Actinocin(9to1)) | 8 °C | 100 | 
4 | Cc1c2oc3c(C)c(O)c(N)c(C(=O)N4OC(=O)[C@H](C(C)C)N(C)C(=O)CCNC(=O)[C@@H]5CCCN5C(=O)[C@H](C(C)C)NC(=O)[C@@H]4[C@@H](C)O)c3nc-2c(C(=O)N2OC(=O)[C@H](C(C)C)N(C)C(=O)CCNC(=O)[C@@H]3CCCN3C(=O)[C@H](C(C)C)NC(=O)[C@@H]2[C@@H](C)O)cc1=N | 8 °C | 125 | 2.3e+07 M⁻¹
